Laboratory results from ChEMBL document CHEMBL4680135, “Design, synthesis and biological evaluation of indole-2-carboxylic acid derivatives as IDO1/TDO dual inhibitors” (Eur J Med Chem, 2020).

Legend:
[1] = molecular target: Indoleamine 2,3-dioxygenase 1 (Homo sapiens, UniProt P14902); assay: Inhibition of recombinant human IDO1 assessed as reduction in kynurenine formation using L-tryptophan as substrate incubated for 45 mins by microplate reader assay
[2] = molecular target: Tryptophan 2,3-dioxygenase (Homo sapiens, UniProt P48775); assay: Inhibition of recombinant human TDO assessed as reduction in kynurenine formation using L-tryptophan as substrate incubated for 45 mins by microplate reader assay
Tryptophan 2,3-dioxygenase, sequence (P48775 whole entry): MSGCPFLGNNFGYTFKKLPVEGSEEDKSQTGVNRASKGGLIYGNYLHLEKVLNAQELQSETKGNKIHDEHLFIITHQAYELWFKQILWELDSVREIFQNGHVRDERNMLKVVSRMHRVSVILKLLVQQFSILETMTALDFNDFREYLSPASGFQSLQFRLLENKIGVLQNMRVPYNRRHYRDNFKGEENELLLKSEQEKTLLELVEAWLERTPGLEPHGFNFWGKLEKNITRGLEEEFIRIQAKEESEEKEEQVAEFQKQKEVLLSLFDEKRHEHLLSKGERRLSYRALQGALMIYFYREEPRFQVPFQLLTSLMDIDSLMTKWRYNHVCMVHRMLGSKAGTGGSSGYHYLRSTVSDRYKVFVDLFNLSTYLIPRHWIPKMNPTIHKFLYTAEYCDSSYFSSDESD
Method in brief: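 Purified recombinant human TDO (0.05 μM) in 100 mM potassium phosphate pH 6.5 with 40 mM neutralized ascorbate, 200 μg/mL catalase, 20 μM methylene blue, L-Trp substrate and compound; 37 °C, 45 min. Stopped with 30% TCA, 65 °C 15 min, then 2% p-dimethylaminobenzaldehyde in acetic acid; absorbance 490 nm; IC50 by curve fitting.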

Indoleamine 2,3-dioxygenase 1, sequence (P14902 whole entry): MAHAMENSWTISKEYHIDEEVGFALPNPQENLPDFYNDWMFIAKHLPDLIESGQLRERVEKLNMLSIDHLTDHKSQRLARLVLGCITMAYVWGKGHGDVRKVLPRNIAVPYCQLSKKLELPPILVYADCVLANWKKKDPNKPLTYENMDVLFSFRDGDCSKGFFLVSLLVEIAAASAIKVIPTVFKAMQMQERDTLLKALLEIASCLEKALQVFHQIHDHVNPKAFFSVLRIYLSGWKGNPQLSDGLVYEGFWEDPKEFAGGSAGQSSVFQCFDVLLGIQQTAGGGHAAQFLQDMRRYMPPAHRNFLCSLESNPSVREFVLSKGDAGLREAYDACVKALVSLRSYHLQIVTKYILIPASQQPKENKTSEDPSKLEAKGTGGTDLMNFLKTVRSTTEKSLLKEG

| Compound | IC50 [1] | IC50 [2] |
| --- | --- | --- |
| COc1cc(Nc2ccc(F)c3[nH]c(C(=O)O)cc23)cc(OC)c1OC | 22.2 µM | 23.3 µM |
| CC(=O)Nc1cc(Nc2ccc(F)c(OCC(F)(F)F)c2)c2cc(C(=O)O)[nH]c2c1 | 4.62 µM | 9.63 µM |
| O=C(O)c1cc2c(C(=O)Nc3ccc(F)c(Cl)c3)ccc(F)c2[nH]1 | > 100 µM | – |
| CC(=O)Nc1cc(Nc2ccc(F)c(OCC3CC3)c2)c2cc(C(=O)O)[nH]c2c1 | 3.11 µM | 4.09 µM |
| O=C(O)c1cc2c(Nc3ccc(Cl)c(Cl)c3)ccc(F)c2[nH]1 | > 100 µM | – |
| CC(=O)Nc1cc(Nc2ccc(F)c(C3CC3)c2)c2cc(C(=O)O)[nH]c2c1 | 2.95 µM | 5.45 µM |
| CC(=O)Nc1cc(Nc2ccc(F)c(F)c2)c2cc(C(=O)O)[nH]c2c1 | 1.17 µM | 1.55 µM |
| O=C(O)c1cc2c(Nc3ccc(F)c(Cl)c3)cc([N+](=O)[O-])cc2[nH]1 | > 100 µM | > 100 µM |
| O=C(O)c1cc2c(Nc3ccc(F)c(Cl)c3)ccc(Cl)c2[nH]1 | > 100 µM | – |
| NC(=O)c1cc2c(Nc3ccc(F)c(Cl)c3)ccc(F)c2[nH]1 | > 100 µM | – |
| CC(=O)Nc1cc(Nc2ccc(F)nc2)c2cc(C(=O)O)[nH]c2c1 | 38.5 µM | 46.1 µM |
| CCCOc1cc(Nc2cc(NC(C)=O)cc3[nH]c(C(=O)O)cc23)ccc1F | 1.48 µM | 4.46 µM |
| CC(=O)Nc1cc(Nc2ccc(F)c(Cl)c2)c2cc(C(=O)O)[nH]c2c1 | 8.4 µM | 8.48 µM |
| COc1ccc(Nc2cc(NC(C)=O)cc3[nH]c(C(=O)O)cc23)cn1 | 3.41 µM | 3.62 µM |
| COc1cc(Nc2ccc(F)c3[nH]c(C(=O)O)cc23)cc(C(F)(F)F)c1 | > 100 µM | – |
| N/C(=N\O)c1cc2c(Nc3ccc(F)c(Cl)c3)ccc(F)c2[nH]1 | > 100 µM | – |
| O=C(O)c1cc2c(Nc3cccc4[nH]ccc34)ccc(F)c2[nH]1 | > 100 µM | – |
| Cn1c(C(=O)O)cc2c(Nc3ccc(F)c(Cl)c3)ccc(F)c21 | > 100 µM | – |
| O=C(O)c1cc2c(Nc3ccc(OC(F)(F)F)c(Cl)c3)ccc(F)c2[nH]1 | > 100 µM | – |
| CC(=O)Nc1cc(Nc2ccc(OC(F)(F)F)cc2)c2cc(C(=O)O)[nH]c2c1 | 23.7 µM | 5.71 µM |
| COc1cc(Cl)cc(Nc2ccc(F)c3[nH]c(C(=O)O)cc23)c1 | > 100 µM | – |
| Cc1cc2c(Nc3ccc(F)c(Cl)c3)ccc(F)c2[nH]1 | > 100 µM | – |
| O=C(O)c1cc2c(Nc3ccc(F)c(Cl)c3)ccc([N+](=O)[O-])c2[nH]1 | > 100 µM | – |
| CC(=O)Nc1cc(Nc2ccc(F)cc2)c2cc(C(=O)O)[nH]c2c1 | 5.28 µM | 7.69 µM |
| O=C(O)c1cc2c(Nc3ccc(F)c(Br)c3)ccc(F)c2[nH]1 | 9.93 µM | 10.5 µM |

| Compound | IC50 [1] | IC50 [2] |
| --- | --- | --- |
| CC(=O)Nc1cc(Nc2ccc(C(F)(F)F)cc2)c2cc(C(=O)O)[nH]c2c1 | 55.5 µM | 23.2 µM |
| CC(=O)Nc1cc(Nc2ccc(F)c(Oc3ccccc3)c2)c2cc(C(=O)O)[nH]c2c1 | 5.83 µM | 1.44 µM |
| CC(=O)Nc1cc(Nc2cccc3[nH]ncc23)c2cc(C(=O)O)[nH]c2c1 | 7.52 µM | 6.78 µM |
| Cc1cc(Nc2ccc(F)c(Cl)c2)c2cc(C(=O)O)n(C)c2c1 | > 100 µM | – |
| O=C(O)c1cc2c(Nc3cc(Br)ccc3F)ccc(F)c2[nH]1 | 28.1 µM | 41.4 µM |
| CC(=O)Nc1cc(Nc2ccc(F)c(OC(F)(F)F)c2)c2cc(C(=O)O)[nH]c2c1 | 1.37 µM | 3.62 µM |
| O=C(NO)c1cc2c(Nc3ccc(F)c(Cl)c3)ccc(F)c2[nH]1 | > 100 µM | – |
| N#Cc1ccc(Nc2ccc(F)c(Cl)c2)c2cc(C(=O)O)[nH]c12 | > 100 µM | – |
| O[C@H](C[C@H]1c2c(F)cccc2-c2cncn21)[C@H]1CC[C@H](O)CC1 [NAVOXIMOD] | – | 0.8 µM |
| O=C(O)c1cc2c(NCc3ccc(F)c(Cl)c3)ccc(F)c2[nH]1 | > 100 µM | – |
| O=C(Cc1ccc(F)c(Cl)c1)Nc1ccc(F)c2[nH]c(C(=O)O)cc12 | > 100 µM | – |
| N#Cc1cc2c(Nc3ccc(F)c(Cl)c3)ccc(F)c2[nH]1 | > 100 µM | – |
| CCNC1=C/C(=N\c2ccc(F)c(Cl)c2)c2cc(C(=O)O)[nH]c2C1=O | 0.018 µM | 0.025 µM |
| CC(=O)Nc1cc(Nc2ccc(F)cn2)c2cc(C(=O)O)[nH]c2c1 | 10.8 µM | 11.7 µM |
| COc1cc(Nc2ccc(F)c3[nH]c(C(=O)O)cc23)ccc1F | 54.4 µM | 31.4 µM |
| Cc1cc(Nc2ccc(F)c(Cl)c2)c2cc(C(=O)O)[nH]c2c1 | 35.6 µM | 22.5 µM |
| Cc1ccc(Nc2ccc(F)c(Cl)c2)c2cc(C(=O)O)[nH]c12 | > 100 µM | – |
| O=C(O)c1cc2c(Sc3ccc(F)c(Cl)c3)ccc(F)c2[nH]1 | > 100 µM | – |
| N#Cc1cc(Nc2ccc(F)c3[nH]c(C(=O)O)cc23)ccc1F | > 100 µM | – |
| O=C(Nc1ccc(F)c2[nH]c(C(=O)O)cc12)c1ccc(F)c(Cl)c1 | > 100 µM | – |
| CC(=O)Nc1cc(Nc2ccc(F)c(-c3ccsc3)c2)c2cc(C(=O)O)[nH]c2c1 | 3.89 µM | 2.53 µM |
| O=C(O)c1cc2c(Nc3ccc(F)c(Cl)c3)cccc2[nH]1 | > 100 µM | – |
| O=C(O)c1cc2c(Nc3ccc(F)c4[nH]ccc34)ccc(F)c2[nH]1 | > 100 µM | – |
| CC(=O)Nc1cc(Nc2ccc(F)c(OC(C)C)c2)c2cc(C(=O)O)[nH]c2c1 | 3.09 µM | 6.46 µM |
| Fc1ccc(Nc2ccc(F)c3[nH]ccc23)cc1Cl | > 100 µM | – |

| Compound | IC50 [1] | IC50 [2] |
| --- | --- | --- |
| CCNc1cc(Nc2ccc(F)c(Cl)c2)c2cc(C(=O)O)[nH]c2c1 | 1.75 µM | 3.53 µM |
| N#Cc1cc(Nc2ccc(F)c(Cl)c2)c2cc(C(=O)O)[nH]c2c1 | > 100 µM | > 100 µM |
| COc1ccc(Nc2ccc(F)c3[nH]c(C(=O)O)cc23)cc1Cl | > 100 µM | – |
| O=C(O)c1cc2c(Nc3ccc(F)c(Cl)c3)ccc(F)c2[nH]1 | 40.7 µM | 99.2 µM |
| OCc1cc2c(Nc3ccc(F)c(Cl)c3)ccc(F)c2[nH]1 | > 100 µM | – |
| COc1ccc(C(=O)O)c(Nc2ccc(F)c3[nH]c(C(=O)O)cc23)c1 | > 100 µM | – |
| CC(=O)Nc1cc(Nc2ccc(OC(F)F)cc2)c2cc(C(=O)O)[nH]c2c1 | 3.18 µM | 5.5 µM |
| CCOc1cc(Nc2cc(NC(C)=O)cc3[nH]c(C(=O)O)cc23)ccc1F | 2.2 µM | 5.13 µM |
| O=C(O)c1cc2c(Nc3ccc(F)c4[nH]c(C(=O)O)cc34)ccc(F)c2[nH]1 | 2.72 µM | 3.48 µM |
| COc1ccc(Nc2ccc(F)c(Cl)c2)c2cc(C(=O)O)[nH]c12 | 32.4 µM | 19.5 µM |
| O=C(O)c1cc2c(Nc3ccc(F)c(F)c3)ccc(F)c2[nH]1 | > 100 µM | – |
| O=C(O)c1cc2c(Nc3ccc(F)c(Cl)c3)cc(F)cc2[nH]1 | > 100 µM | – |
| COc1ccc(Nc2cc(NC(C)=O)cc3[nH]c(C(=O)O)cc23)cc1 | 1.71 µM | 3.01 µM |
| O=C(O)c1cc2c(Nc3ccc(C(F)(F)F)c(Cl)c3)ccc(F)c2[nH]1 | > 100 µM | – |
| CC(=O)Nc1ccc(Nc2ccc(F)c(Cl)c2)c2cc(C(=O)O)[nH]c12 | > 100 µM | – |
| COc1ccc(Nc2cc(NC(C)=O)cc3[nH]c(C(=O)O)cc23)nc1 | 4.73 µM | 5.27 µM |
| O=C(Nc1ccc(F)c(Cl)c1)Nc1ccc(F)c2[nH]c(C(=O)O)cc12 | > 100 µM | – |
| O=C(O)c1cc2c(Nc3ccc(F)c(Cl)c3)cc(Cl)cc2[nH]1 | > 100 µM | – |
| COc1cc(Nc2cc(NC(C)=O)cc3[nH]c(C(=O)O)cc23)ccc1F | 1.23 µM | 2.49 µM |
| O=C(O)c1cc2c(Nc3ccc(F)c(OC(F)(F)F)c3)ccc(F)c2[nH]1 | 16.3 µM | 16.5 µM |
| COc1cc(Nc2ccc(F)c(Cl)c2)c2cc(C(=O)O)[nH]c2c1 | > 100 µM | – |
| CC(=O)Nc1cc(Nc2ccc(F)c(OCc3ccccc3)c2)c2cc(C(=O)O)[nH]c2c1 | 10 µM | 5.24 µM |
| CC(=O)Nc1cc(Nc2ccc(F)c(C)c2)c2cc(C(=O)O)[nH]c2c1 | 1.83 µM | 1.7 µM |
| CC(=O)Nc1cc(Nc2ccc(F)c(Cl)c2)c2cc(C(=O)O)sc2c1 | > 100 µM | – |
